# Laboratory results from ChEMBL document CHEMBL1156831, “Discovery of matrix metalloproteases selective and activated peptide-doxorubicin prodrugs as anti-tumor agents” (Bioorg Med Chem Lett, 2010).
# Numbered stars: 1 amine (or outer) side, 2 acyl side, 3 side chain; on linkers, the order of the positions; unused ones are H or OH. Square brackets hold non-standard residues; d marks the D form. Peptide text beside a SMILES is read from it. * marks the point of attachment. ξ: configuration not given here. Doxorubicin(3'-N) = COc1cccc2c1C(=O)c1c(O)c3c(c(O)c1C2=O)C[C@@](O)(C(=O)CO)C[C@@H]3O[C@H]1C[C@H](N*)[C@H](O)[C@H](C)O1; X4 = O=C(c1cc(S(=O)(=O)O)cc(S(=O)(=O)O)c1)*; X6 = CN1CCN(CCCC(N[*:1])C(=O)[*:2])CC1; hTyr = N[C@@H](CCc1ccc(O)cc1)C(=O)O; X2 = O=C(C(CCc1ccncc1)N[*:1])[*:2]; hPhe = N[C@@H](CCc1ccccc1)C(=O)O; Cit = NC(=O)NCCC[C@H](N)C(=O)O; Suc = O=C(CCC(=O)[*:2])[*:1]; X5 = O=C(CS(=O)(=O)O)*; ξP = O=C(O)C1CCCN1; Bn = c1ccc(C*)cc1
# Assays:
# [1] = molecular target: Neprilysin (Homo sapiens) (UniProt P08473); experiment: Ratio Kcat to […] for neprilysin
# [2] = molecular target: Matrix metalloproteinase-9 (Homo sapiens) (UniProt P14780); experiment: Ratio Kcat to Ki for MMP9
# [3] = molecular target: Matrix metalloproteinase-14 (Homo sapiens) (UniProt P50281); experiment: Ratio Kcat to […] for MMP14
# [4] = molecular target: 72 kDa type IV collagenase (Homo sapiens) (UniProt P08253); experiment: Ratio Kcat to Ki for MMP2
# [5] = Aqueous solubility at pH 7.4; assay type: physicochemical; settings: aqueous medium
# [6] = Compound remaining in mouse blood after 6 hrs; assay type: ADME, tissue-based; settings: read-out: Stability
# [7] = Biodistribution in tumor in mouse bearing human HT1080 relative to doxorubicin; assay type: ADME, organism-based, Neoplasm; settings: in vivo
# In short: (§1)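 Dox was measured in HT1080 xenograft tumor and in heart tissue 24 h after a single iv dose in mice. The tumor/heart Dox ratio was normalized to the ratio obtained with free Dox.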
# [8] = Ratio of drug level in tumor to heart in mouse bearing human HT1080 cells relative to doxorubicin; assay type: ADME; settings: ht-1080; in short: as §1
# [9] = system: Bone marrow; experiment: Bone marrow toxicity in mouse bone marrow assessed as reticulocyte count at 14 umol/kg qd for 10 days; assay type: tissue-based; settings: in vivo, 240 h
# In short: (§2)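 Mice were dosed once daily for 10 days (qdx10). Marrow toxicity was read out as the reticulocyte level, expressed as a percentage, and compared with vehicle-treated mice.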
# [10] = system: Bone marrow; experiment: Bone marrow toxicity in mouse bone marrow assessed as reticulocyte count at 6 umol/kg qd for 10 days; assay type: tissue-based; settings: in vivo, 240 h; in short: as §2
# [11] = system: Bone marrow; experiment: Bone marrow toxicity in mouse bone marrow assessed as reticulocyte count at 4 umol/kg qd for 10 days; assay type: tissue-based; settings: in vivo, 240 h; in short: as §2
# [12] = system: Bone marrow; experiment: Bone marrow toxicity in mouse bone marrow assessed as reticulocyte count at 2 umol/kg qd for 10 days; assay type: tissue-based; settings: in vivo, 240 h; in short: as §2
# 72 kDa type IV collagenase (Homo sapiens), sequence (P08253 110-660 limits assumed): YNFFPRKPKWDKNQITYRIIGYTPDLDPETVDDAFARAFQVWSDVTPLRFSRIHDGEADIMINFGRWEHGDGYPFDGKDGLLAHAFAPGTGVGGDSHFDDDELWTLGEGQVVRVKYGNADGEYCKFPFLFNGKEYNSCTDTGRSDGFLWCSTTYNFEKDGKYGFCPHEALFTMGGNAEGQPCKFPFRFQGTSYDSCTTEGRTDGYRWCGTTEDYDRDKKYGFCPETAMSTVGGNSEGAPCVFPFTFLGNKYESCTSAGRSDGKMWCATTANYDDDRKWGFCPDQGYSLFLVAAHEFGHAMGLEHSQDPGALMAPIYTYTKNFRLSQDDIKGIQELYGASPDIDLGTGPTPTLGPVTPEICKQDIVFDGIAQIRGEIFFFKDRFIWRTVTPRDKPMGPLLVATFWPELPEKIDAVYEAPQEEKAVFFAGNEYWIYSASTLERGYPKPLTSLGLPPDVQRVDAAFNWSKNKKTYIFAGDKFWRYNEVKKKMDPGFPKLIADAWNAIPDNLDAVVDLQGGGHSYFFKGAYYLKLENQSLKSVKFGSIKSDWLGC
# Neprilysin (Homo sapiens), sequence (P08473 whole entry): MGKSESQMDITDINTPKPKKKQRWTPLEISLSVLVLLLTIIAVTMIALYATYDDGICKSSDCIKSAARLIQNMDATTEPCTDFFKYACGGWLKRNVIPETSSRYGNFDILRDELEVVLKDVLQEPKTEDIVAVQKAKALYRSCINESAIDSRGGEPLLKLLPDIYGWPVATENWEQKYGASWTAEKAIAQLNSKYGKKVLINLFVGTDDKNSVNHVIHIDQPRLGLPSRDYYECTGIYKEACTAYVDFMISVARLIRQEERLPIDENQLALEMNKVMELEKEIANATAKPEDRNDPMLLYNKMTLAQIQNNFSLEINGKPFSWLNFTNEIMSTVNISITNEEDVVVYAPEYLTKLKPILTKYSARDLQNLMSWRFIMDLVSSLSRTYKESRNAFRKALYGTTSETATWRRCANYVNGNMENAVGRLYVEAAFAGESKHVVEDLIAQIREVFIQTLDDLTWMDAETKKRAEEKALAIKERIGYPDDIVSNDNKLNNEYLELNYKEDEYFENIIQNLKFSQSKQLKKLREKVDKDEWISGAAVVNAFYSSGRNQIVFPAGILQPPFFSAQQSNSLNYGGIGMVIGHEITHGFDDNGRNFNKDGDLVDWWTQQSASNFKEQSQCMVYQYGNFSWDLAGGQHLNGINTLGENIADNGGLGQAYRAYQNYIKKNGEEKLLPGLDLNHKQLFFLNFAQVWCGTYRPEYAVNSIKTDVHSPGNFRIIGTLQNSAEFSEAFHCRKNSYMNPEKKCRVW
# Matrix metalloproteinase-9 (Homo sapiens), sequence (P14780 whole entry): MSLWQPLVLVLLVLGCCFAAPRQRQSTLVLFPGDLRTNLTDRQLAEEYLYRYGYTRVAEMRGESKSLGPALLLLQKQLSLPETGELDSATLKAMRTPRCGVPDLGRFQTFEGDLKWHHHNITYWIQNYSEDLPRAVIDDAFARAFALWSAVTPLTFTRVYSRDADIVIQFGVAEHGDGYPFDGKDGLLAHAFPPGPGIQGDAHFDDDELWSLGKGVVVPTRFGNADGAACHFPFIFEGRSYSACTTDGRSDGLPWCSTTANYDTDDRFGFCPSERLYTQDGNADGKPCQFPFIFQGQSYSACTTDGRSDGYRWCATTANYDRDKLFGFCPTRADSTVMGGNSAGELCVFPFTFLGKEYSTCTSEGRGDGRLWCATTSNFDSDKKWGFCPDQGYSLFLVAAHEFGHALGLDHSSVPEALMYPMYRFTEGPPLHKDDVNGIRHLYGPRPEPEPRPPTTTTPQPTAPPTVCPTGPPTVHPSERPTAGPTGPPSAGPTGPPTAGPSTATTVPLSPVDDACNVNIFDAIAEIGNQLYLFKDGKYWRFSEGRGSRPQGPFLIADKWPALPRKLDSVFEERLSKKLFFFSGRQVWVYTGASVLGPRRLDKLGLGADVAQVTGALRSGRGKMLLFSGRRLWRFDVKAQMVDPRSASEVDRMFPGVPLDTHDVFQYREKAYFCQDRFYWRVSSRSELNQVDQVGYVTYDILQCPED
Compound,Ratio [1],Ratio [2],Ratio [3],Ratio [4],solubility [5] [µg/mL],remaining at 6 h [6] [%],Drug uptake [7] [pmol/g],Ratio [8],Activity [9] [%],Activity [10] [%],Activity [11] [%],Activity [12] [%]
COc1cccc2c1C(=O)c1c(O)c3c(c(O)c1C2=O)C[C@@](O)(C(=O)CO)C[C@@H]3O[C@H]1C[C@H](NC(=O)[C@H](CC(C)C)NC(=O)CNC(=O)[C@H](CC(C)C)NC(=O)[C@@H]2CCCN2C(C)=O)[C@H](O)[C@H](C)O1 (Ac-PLGL-{Doxorubicin(3'-N)}),–,< 1,–,< 1,–,–,–,–,–,–,–,–
COc1cccc2c1C(=O)c1c(O)c3c(c(O)c1C2=O)C[C@@](O)(C(=O)CO)C[C@@H]3O[C@H]1C[C@H](NC(=O)[C@H](CC(C)C)NC(=O)[C@H](C)NC(=O)[C@H](Cc2ccc(O)cc2)NC(=O)[C@H](CC(C)C)NC(=O)CNC(=O)[C@H](CC(C)C)NC(=O)[C@@H]2CCCN2C(C)=O)[C@H](O)[C@H](C)O1 (Ac-PLGLYAL-{Doxorubicin(3'-N)}),> 120,> 120,> 120,> 120,–,–,–,–,–,–,–,–
COc1cccc2c1C(=O)c1c(O)c3c(c(O)c1C2=O)C[C@@](O)(C(=O)CO)C[C@@H]3O[C@H]1C[C@H](NC(=O)[C@H](CC(C)C)NC(=O)[C@H](Cc2ccc(O)cc2)NC(=O)[C@H](CSCc2ccccc2)NC(=O)CNC(=O)[C@H](CC(C)C)NC(=O)[C@@H]2CCCN2C(=O)[C@H](CCC(=O)O)NC(C)=O)[C@H](O)[C@H](C)O1 (Ac-EPLGC(Bn)YL-{Doxorubicin(3'-N)}),< 1,107,97,40,> 2200,90,–,–,–,–,–,–
COc1cccc2c1C(=O)c1c(O)c3c(c(O)c1C2=O)C[C@@](O)(C(=O)CO)C[C@@H]3O[C@H]1C[C@H](NC(=O)[C@H](CC(C)C)NC(=O)[C@H](CC(C)C)NC(=O)CNC(=O)[C@H](CC(C)C)NC(=O)[C@@H]2CCCN2C(C)=O)[C@H](O)[C@H](C)O1 (Ac-PLGLL-{Doxorubicin(3'-N)}),22,> 120,4,18,–,–,–,–,–,–,–,–
COc1cccc2c1C(=O)c1c(O)c3c(c(O)c1C2=O)C[C@@](O)(C(=O)CO)C[C@@H]3O[C@H]1C[C@H](NC(=O)[C@H](CC(C)C)NC(=O)[C@H](CC(C)C)NC(=O)CNC(=O)[C@H](CC(C)C)NC(C)=O)[C@H](O)[C@H](C)O1 (Ac-LGLL-{Doxorubicin(3'-N)}),5,< 1,< 1,< 1,–,–,–,–,–,–,–,–
COc1cccc2c1C(=O)c1c(O)c3c(c(O)c1C2=O)C[C@@](O)(C(=O)CO)C[C@@H]3O[C@H]1C[C@H](NC(=O)[C@H](CC(C)C)NC(=O)C(CCCN2CCN(C)CC2)NC(=O)[C@H](CCc2ccccc2)NC(=O)CNC(=O)[C@H](CC(C)C)NC(=O)[C@@H]2CCCN2C(C)=O)[C@H](O)[C@H](C)O1 (stereo partly drawn) (Ac-PLG[hPhe][X6]L-{Doxorubicin(3'-N)}),< 1,73,> 120,55,130,100,–,–,–,–,–,–
COc1cccc2c1C(=O)c1c(O)c3c(c(O)c1C2=O)C[C@@](O)(C(=O)CO)C[C@@H]3O[C@H]1C[C@H](NC(=O)[C@H](CC(C)C)NC(=O)[C@H](Cc2ccc(O)cc2)NC(=O)[C@@H](NC(=O)CNC(=O)[C@H](CO)NC(=O)[C@@H]2CCCN2C(=O)c2cc(S(=O)(=O)O)cc(S(=O)(=O)O)c2)[C@@H](C)OCc2ccccc2)[C@H](O)[C@H](C)O1 (X4-PSGT(Bn)YL-{Doxorubicin(3'-N)}),< 1,> 120,> 120,114,–,100,600,13,–,–,–,–
COc1cccc2c1C(=O)c1c(O)c3c(c(O)c1C2=O)C[C@@](O)(C(=O)CO)C[C@@H]3O[C@H]1C[C@H](N)[C@H](O)[C@H](C)O1 [DOXORUBICIN],–,–,–,–,–,–,1600,1,0.2,0.3,0.1,0.4
COc1cccc2c1C(=O)c1c(O)c3c(c(O)c1C2=O)C[C@@](O)(C(=O)CO)C[C@@H]3O[C@H]1C[C@H](NC(=O)[C@H](CC(C)C)NC(=O)[C@H](Cc2ccc(O)cc2)NC(=O)[C@H](COCc2ccccc2)NC(=O)CNC(=O)[C@H](CCCNC(N)=O)NC(=O)[C@@H]2CCCN2C(=O)CS(=O)(=O)O)[C@H](O)[C@H](C)O1 (X5-P[Cit]GS(Bn)YL-{Doxorubicin(3'-N)}),< 1,38,56,25,> 2300,29,–,–,–,–,–,–

# Further lines, with some results ahead:
Ratio [1],Ratio [2],Ratio [3],Ratio [4],solubility [5] [µg/mL],remaining at 6 h [6] [%],Drug uptake [7] [pmol/g],Ratio [8],Compound,Activity [9] [%],Activity [10] [%],Activity [11] [%],Activity [12] [%]
8,1,24,6,–,–,–,–,COc1cccc2c1C(=O)c1c(O)c3c(c(O)c1C2=O)C[C@@](O)(C(=O)CO)C[C@@H]3O[C@H]1C[C@H](NC(=O)[C@H](CC(C)C)NC(=O)[C@H](Cc2ccc(O)cc2)NC(=O)[C@H](CC(C)C)NC(=O)CNC(=O)[C@H](CC(C)C)NC(C)=O)[C@H](O)[C@H](C)O1 (Ac-LGLYL-{Doxorubicin(3'-N)}),–,–,–,–
22,390,> 120,88,–,–,–,–,COc1cccc2c1C(=O)c1c(O)c3c(c(O)c1C2=O)C[C@@](O)(C(=O)CO)C[C@@H]3O[C@H]1C[C@H](NC(=O)[C@H](CC(C)C)NC(=O)[C@H](Cc2ccc(O)cc2)NC(=O)[C@H](CC(C)C)NC(=O)CNC(=O)[C@H](CC(C)C)NC(=O)[C@@H]2CCCN2C(C)=O)[C@H](O)[C@H](C)O1 (Ac-PLGLYL-{Doxorubicin(3'-N)}),–,–,–,–
2.1,79,69,24,40,31,–,–,COC[C@H](NC(=O)CNC(=O)[C@H](CC(C)C)NC(=O)[C@@H]1CCCN1C(C)=O)C(=O)N[C@@H](Cc1ccc(O)cc1)C(=O)N[C@@H](CC(C)C)C(=O)N[C@H]1C[C@H](O[C@H]2C[C@](O)(C(=O)CO)Cc3c(O)c4c(c(O)c32)C(=O)c2c(OC)cccc2C4=O)O[C@@H](C)[C@H]1O (Ac-PLGS(Me)YL-{Doxorubicin(3'-N)}),–,–,–,–
< 1,34,25,7,–,–,–,–,COc1cccc2c1C(=O)c1c(O)c3c(c(O)c1C2=O)C[C@@](O)(C(=O)CO)C[C@@H]3O[C@H]1C[C@H](NC(=O)[C@H](CC(C)C)NC(=O)[C@H](Cc2ccc(O)cc2)NC(=O)[C@H](COCc2ccccc2)NC(=O)CNC(=O)[C@H](CC(C)C)NC(=O)[C@@H]2CCCN2C(C)=O)[C@H](O)[C@H](C)O1 (Ac-PLGS(Bn)YL-{Doxorubicin(3'-N)}),–,–,–,–
1,< 1,19,11,–,–,–,–,COc1cccc2c1C(=O)c1c(O)c3c(c(O)c1C2=O)C[C@@](O)(C(=O)CO)C[C@@H]3O[C@H]1C[C@H](NC(=O)[C@H](CC(C)C)NC(=O)[C@H](C)NC(=O)[C@H](CCc2ccccc2)NC(=O)CNC(=O)[C@H](CC(C)C)NC(=O)[C@@H]2CCCN2C(C)=O)[C@H](O)[C@H](C)O1 (Ac-PLG[hPhe]AL-{Doxorubicin(3'-N)}),–,–,–,–
< 1,52,89,20,1400,100,–,–,COc1cccc2c1C(=O)c1c(O)c3c(c(O)c1C2=O)C[C@@](O)(C(=O)CO)C[C@@H]3O[C@H]1C[C@H](NC(=O)[C@H](CC(C)C)NC(=O)[C@H](Cc2ccc(O)cc2)NC(=O)[C@H](COCc2ccccc2)NC(=O)CNC(=O)[C@H](CC(C)C)NC(=O)C2CCCN2C(=O)CCC(=O)O)[C@H](O)[C@H](C)O1 (stereo partly drawn) (Suc-[ξP]LGS(Bn)YL-{Doxorubicin(3'-N)}),–,–,–,–
< 1,25,111,37,> 2400,90,1500,16,COc1cccc2c1C(=O)c1c(O)c3c(c(O)c1C2=O)C[C@@](O)(C(=O)CO)C[C@@H]3O[C@H]1C[C@H](NC(=O)[C@H](CC(C)C)NC(=O)[C@H](Cc2ccc(O)cc2)NC(=O)[C@H](COCc2ccccc2)NC(=O)CNC(=O)[C@H](CC(C)C)NC(=O)[C@@H]2CCCN2C(=O)CS(=O)(=O)O)[C@H](O)[C@H](C)O1 (X5-PLGS(Bn)YL-{Doxorubicin(3'-N)}),–,–,–,–
< 1,43,58,21,380,59,–,–,COc1cccc2c1C(=O)c1c(O)c3c(c(O)c1C2=O)C[C@@](O)(C(=O)CO)C[C@@H]3O[C@H]1C[C@H](NC(=O)[C@H](CC(C)C)NC(=O)[C@H](Cc2ccc(O)cc2)NC(=O)C(CCc2ccncc2)NC(=O)CNC(=O)[C@H](CC(C)C)NC(=O)[C@@H]2CCCN2C(C)=O)[C@H](O)[C@H](C)O1 (stereo partly drawn) (Ac-PLG[X2]YL-{Doxorubicin(3'-N)}),–,–,–,–
< 1,> 120,> 120,116,1,13,–,–,COc1cccc2c1C(=O)c1c(O)c3c(c(O)c1C2=O)C[C@@](O)(C(=O)CO)C[C@@H]3O[C@H]1C[C@H](NC(=O)[C@H](CC(C)C)NC(=O)[C@H](CCc2ccc(O)cc2)NC(=O)[C@H](CCc2ccccc2)NC(=O)CNC(=O)[C@H](CC(C)C)NC(=O)[C@@H]2CCCN2C(C)=O)[C@H](O)[C@H](C)O1 (Ac-PLG[hPhe][hTyr]L-{Doxorubicin(3'-N)}),–,–,–,–
